Reference: ChEMBL document CHEMBL1208690, “A novel aryl-hydrazide from the marine lichen Lichina pygmaea: isolation, synthesis of derivatives, and cytotoxicity assays” (Bioorg Med Chem Lett, 2010)

What was measured:
A-375 [1] = assay: Cytotoxicity activity against human A375 cells after 24 hrs by NRU assay; assay type: functional, cell-based; conditions: A-375, 24 h
How it was run: (§1)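 Neutral red uptake assay. A375 cells were seeded at 12×10³ and B16 at 10×10³ cells/well, then incubated 24 h at 37 °C in humidified 5% CO₂. Cells were exposed to compound dilutions in RPMI for 24 or 48 h. Dye was extracted with ethanol/acetic acid/water (50:1:49) and A540 read. IC50 was taken graphically from concentration-effect curves.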

A-375 [2] = assay: Cytotoxicity activity against human A375 cells at 50 uM after 24 hrs by NRU assay; assay type: functional; conditions: A-375, 24 h; how it was run: as §1
A-375 [3] = assay: Cytotoxicity activity against human A375 cells after 48 hrs by NRU assay; assay type: functional, cell-based; conditions: A-375, 48 h; how it was run: as §1
A-375 [4] = assay: Cytotoxicity activity against human A375 cells at 50 uM after 48 hrs by NRU assay; assay type: functional; conditions: A-375, 48 h; how it was run: as §1
B16 [5] = assay: Cytotoxicity activity against mouse B16 cells after 24 hrs by NRU assay; assay type: functional, cell-based; conditions: B16, 24 h; how it was run: as §1
B16 [6] = assay: Cytotoxicity activity against mouse B16 cells at 50 uM after 24 hrs by NRU assay; assay type: functional; conditions: B16, 24 h; how it was run: as §1
B16 [7] = assay: Cytotoxicity activity against mouse B16 cells after 48 hrs by NRU assay; assay type: functional, cell-based; conditions: B16, 48 h; how it was run: as §1
B16 [8] = assay: Cytotoxicity activity against mouse B16 cells at 50 uM after 48 hrs by NRU assay; assay type: functional; conditions: B16, 48 h; how it was run: as §1

Row | Compound | IC50 (A-375 [1]) [µM] | inhibition at 50 µM (A-375 [2]) [%] | IC50 (A-375 [3]) [µM] | inhibition at 50 µM (A-375 [4]) [%] | IC50 (B16 [5]) [µM] | inhibition at 50 µM (B16 [6]) [%] | IC50 (B16 [7]) [µM] | inhibition at 50 µM (B16 [8]) [%]
1 | COC1=C(NC(CO)CO)C[C@@](O)(CO)CC1=O [MYCOSPORINE SERINOL] | > 50 | 11 | > 50 | 20 | > 50 | 34 | 27 | 85
2 | COc1cc([C@@H]2c3cc4c(cc3[C@@H](O[C@@H]3O[C@@H]5CO[C@@H](C)O[C@H]5[C@H](O)[C@H]3O)[C@H]3COC(=O)[C@H]23)OCO4)cc(OC)c1O [ETOPOSIDE] | 19 | 100 | 12 | 100 | 9 | 100 | 0.13 | 100
3 | O=C(CC[C@H](NC(=O)OCc1ccccc1)C(=O)OCc1ccccc1)NNc1ccccc1OCc1ccccc1 | 29 | 77 | 30 | 69 | 21 | 96 | 15 | 100
4 | N[C@@H](CCC(=O)NNc1cccc(O)c1)C(=O)O | > 50 | 8 | > 50 | 14 | 12 | 100 | 12 | 100
5 | O=C(CC[C@H](NC(=O)OCc1ccccc1)C(=O)OCc1ccccc1)NNc1ccc(OCc2ccccc2)cc1 | > 50 | 4 | > 50 | 19 | 5 | 100 | 0.6 | 100
6 | N[C@@H](CCC(=O)NNc1ccc(O)cc1)C(=O)O [XANTHODERMINE] | > 50 | 12 | > 50 | 31 | 1.6 | 100 | 0.7 | 100
7 | O=C(CC[C@H](NC(=O)OCc1ccccc1)C(=O)OCc1ccccc1)NNc1cccc(OCc2ccccc2)c1 | 28 | 80 | 29 | 73 | 8 | 100 | 14.5 | 100
